The target in data set [1] is T1, CDC7/DBF4 (Cell division cycle 7-related protein kinase/Activator of S phase kinase) (Homo sapiens, UniProt O00311). Description: Inhibition of human recombinant Cdc7/Dbf4 by IMAP assay. It is filed as protein-complex assay.
The nature of data set [2]: Permeability in human Caco-2 cells. The class given is ADME, cell-based. The following applies: read-out: permeability. For orientation: Passage across Caco-2 layers is used to estimate intestinal permeability.
Data set [3] is described as follows: Solubility at pH 6.5. Conditions: buffer. The class given is physicochemical.
Data set [4] concerns the target T1, CDC7/DBF4 (Cell division cycle 7-related protein kinase/Activator of S phase kinase). Description: Inhibition of human recombinant Cdc7/Dbf4 by HTRF assay.
Data set [5] concerns the target Cyclin-dependent kinase 1/cyclin B1 (Homo sapiens, UniProt P06493). Description: Inhibition of human CDK1/Cyclin B by IMAP assay. The class given is protein-complex assay.
Data set [6] has as its target Cyclin-dependent kinase 2 (Homo sapiens, UniProt P24941). The experiment in a line: Inhibition of human CDK2/Cyclin E by IMAP assay.
Data set [7] in a line: Inhibition of human CDK4/Cyclin D by IMAP assay.
Data set [8] concerns the target RAC-alpha serine/threonine-protein kinase (Homo sapiens, UniProt P31749). The experiment in a line: Inhibition of human AKT by IMAP assay.
A short description of data set [9]: Inhibition of human PKA by IMAP assay.
Data set [10] has as its target Protein kinase C alpha type (Homo sapiens, UniProt P17252). The experiment in a line: Inhibition of human PKCalpha by IMAP assay.
Data set [11] has as its target Protein kinase C delta type (Homo sapiens, UniProt Q05655). The experiment in a line: Inhibition of human PKCdelta by IMAP assay.
The target in data set [12] is Mitogen-activated protein kinase 1 (Homo sapiens, UniProt P28482). Description: Inhibition of human ERK2 by IMAP assay.
Chain of Mitogen-activated protein kinase 1 (P28482 whole entry): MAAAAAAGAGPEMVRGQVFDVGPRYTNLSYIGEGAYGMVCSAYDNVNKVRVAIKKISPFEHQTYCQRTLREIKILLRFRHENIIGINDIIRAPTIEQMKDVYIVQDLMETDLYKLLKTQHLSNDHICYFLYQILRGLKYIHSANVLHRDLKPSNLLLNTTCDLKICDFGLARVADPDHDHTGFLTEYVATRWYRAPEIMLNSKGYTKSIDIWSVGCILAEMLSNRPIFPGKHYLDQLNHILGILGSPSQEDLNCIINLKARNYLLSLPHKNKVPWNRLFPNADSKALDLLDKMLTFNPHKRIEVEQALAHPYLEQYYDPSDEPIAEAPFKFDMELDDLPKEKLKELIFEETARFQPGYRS
Data set [13] concerns the target T2, Serine/threonine-protein kinase Sgk1 (Homo sapiens, UniProt O00141).
T2 sequence (O00141 whole entry): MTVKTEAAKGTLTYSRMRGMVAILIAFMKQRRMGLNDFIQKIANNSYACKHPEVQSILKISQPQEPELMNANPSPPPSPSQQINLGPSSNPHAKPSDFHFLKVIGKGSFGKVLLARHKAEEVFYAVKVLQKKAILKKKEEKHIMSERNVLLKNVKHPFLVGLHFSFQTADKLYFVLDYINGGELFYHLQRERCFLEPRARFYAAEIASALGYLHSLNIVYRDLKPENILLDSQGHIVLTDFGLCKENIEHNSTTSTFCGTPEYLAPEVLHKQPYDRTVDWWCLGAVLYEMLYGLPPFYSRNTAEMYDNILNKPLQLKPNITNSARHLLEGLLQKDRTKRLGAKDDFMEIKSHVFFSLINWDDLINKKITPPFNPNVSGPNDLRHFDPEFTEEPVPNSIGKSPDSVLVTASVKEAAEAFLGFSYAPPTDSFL
The experiment in a line: Inhibition of human SGK by IMAP assay.

Data set [14] deals with Tyrosine-protein kinase Fyn (Homo sapiens, UniProt P06241). Description: Inhibition of human Fyn by IMAP assay.
Chain of Tyrosine-protein kinase Fyn (P06241 whole entry): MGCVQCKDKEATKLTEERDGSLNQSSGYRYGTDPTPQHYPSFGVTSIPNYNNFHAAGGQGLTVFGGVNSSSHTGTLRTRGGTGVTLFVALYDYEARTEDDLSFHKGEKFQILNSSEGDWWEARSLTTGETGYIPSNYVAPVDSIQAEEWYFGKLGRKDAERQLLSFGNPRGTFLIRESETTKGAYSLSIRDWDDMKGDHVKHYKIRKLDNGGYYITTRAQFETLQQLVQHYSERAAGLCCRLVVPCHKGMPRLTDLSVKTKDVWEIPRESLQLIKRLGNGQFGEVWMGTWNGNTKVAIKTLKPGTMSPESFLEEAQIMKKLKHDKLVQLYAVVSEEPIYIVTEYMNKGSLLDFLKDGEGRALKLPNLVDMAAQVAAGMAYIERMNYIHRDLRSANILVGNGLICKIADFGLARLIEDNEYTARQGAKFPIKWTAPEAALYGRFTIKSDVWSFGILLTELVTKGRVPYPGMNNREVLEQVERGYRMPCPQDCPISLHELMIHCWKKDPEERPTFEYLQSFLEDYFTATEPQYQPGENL
For a further data set, the target named is T3, Ephrin type-B receptor 3 (Homo sapiens, UniProt P54753).
T3 sequence (P54753 whole entry): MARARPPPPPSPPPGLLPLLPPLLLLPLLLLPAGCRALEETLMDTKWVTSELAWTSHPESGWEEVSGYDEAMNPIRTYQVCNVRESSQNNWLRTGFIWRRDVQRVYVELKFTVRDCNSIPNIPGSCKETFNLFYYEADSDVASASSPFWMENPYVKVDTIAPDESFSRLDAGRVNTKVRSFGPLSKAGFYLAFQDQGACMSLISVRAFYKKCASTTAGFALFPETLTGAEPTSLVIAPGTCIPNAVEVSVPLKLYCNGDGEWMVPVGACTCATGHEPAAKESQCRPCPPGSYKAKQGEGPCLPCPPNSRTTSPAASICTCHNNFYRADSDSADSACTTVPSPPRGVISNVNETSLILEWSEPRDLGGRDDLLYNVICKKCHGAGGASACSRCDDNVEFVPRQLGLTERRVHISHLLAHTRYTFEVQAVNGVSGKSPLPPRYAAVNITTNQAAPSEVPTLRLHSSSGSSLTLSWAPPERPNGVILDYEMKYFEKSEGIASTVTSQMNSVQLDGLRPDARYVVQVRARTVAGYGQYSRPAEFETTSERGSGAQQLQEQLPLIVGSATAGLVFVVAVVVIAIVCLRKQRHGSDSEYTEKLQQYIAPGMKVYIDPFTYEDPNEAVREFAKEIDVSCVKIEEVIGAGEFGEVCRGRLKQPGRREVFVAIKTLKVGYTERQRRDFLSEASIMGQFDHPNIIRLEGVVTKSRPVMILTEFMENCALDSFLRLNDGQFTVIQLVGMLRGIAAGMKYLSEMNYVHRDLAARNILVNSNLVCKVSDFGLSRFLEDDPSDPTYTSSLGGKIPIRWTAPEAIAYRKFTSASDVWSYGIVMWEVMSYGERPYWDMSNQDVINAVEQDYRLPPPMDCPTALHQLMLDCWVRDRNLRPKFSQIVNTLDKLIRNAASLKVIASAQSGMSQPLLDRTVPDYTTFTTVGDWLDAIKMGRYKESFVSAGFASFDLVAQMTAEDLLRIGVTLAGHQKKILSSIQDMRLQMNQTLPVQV
The experiment in a line: Inhibition of human EphB3 by IMAP assay.

Data set [15] deals with CDC7/DBF4 (Cell division cycle 7-related protein kinase/Activator of S phase kinase) (Homo sapiens) (UniProt Q9UBU7+O00311). The experiment in a line: Inhibition of Cdc7/Dbf4-mediated MCM2 phosphorylation in human HCT116 cells assessed as decrease in faster migration of protein at 20 uM after 18 hrs by Western blot analysis. The class given is cell-based. Conditions: HCT-116. The procedure, abridged:
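HCT116 cells were arrested with 100 nM nocodazole for 16 h and mitotic cells were collected by shake-off and washed. The resulting G1 cells were incubated with 20 µM compound or DMSO for 18 h. MCM2 and phospho-MCM2 were read by Western blot.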
(In general: Immunoblotting shows a protein as a band on a membrane.)

Another data set concerns HCT-116. The experiment in a line: Cytotoxicity against human HCT116 cells MTT assay. The class given is functional, cell-based. The procedure, abridged: (§1)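 MTT viability assay on human colon cancer cell lines exposed in vitro across a compound concentration range. IC50 was taken from the dose-response.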
In general terms: Tetrazolium assays rely on reduction of a dye to a coloured formazan, in cell work by metabolically active cells.

The next data set deals with RKO. Description: Cytotoxicity against human RKO cells MTT assay. It is filed as functional, cell-based. The procedure, abridged: as §1
The subject of the next data set is SW480. Description: Cytotoxicity against human SW480 cells MTT assay. The class given is functional, cell-based. The procedure, abridged: as §1

The source made the active and inactive calls. No cut-off for these calls is given here. A value given as a limit tells only on which side of the number the result lay.

T1 sequence (Q9UBU7 whole entry): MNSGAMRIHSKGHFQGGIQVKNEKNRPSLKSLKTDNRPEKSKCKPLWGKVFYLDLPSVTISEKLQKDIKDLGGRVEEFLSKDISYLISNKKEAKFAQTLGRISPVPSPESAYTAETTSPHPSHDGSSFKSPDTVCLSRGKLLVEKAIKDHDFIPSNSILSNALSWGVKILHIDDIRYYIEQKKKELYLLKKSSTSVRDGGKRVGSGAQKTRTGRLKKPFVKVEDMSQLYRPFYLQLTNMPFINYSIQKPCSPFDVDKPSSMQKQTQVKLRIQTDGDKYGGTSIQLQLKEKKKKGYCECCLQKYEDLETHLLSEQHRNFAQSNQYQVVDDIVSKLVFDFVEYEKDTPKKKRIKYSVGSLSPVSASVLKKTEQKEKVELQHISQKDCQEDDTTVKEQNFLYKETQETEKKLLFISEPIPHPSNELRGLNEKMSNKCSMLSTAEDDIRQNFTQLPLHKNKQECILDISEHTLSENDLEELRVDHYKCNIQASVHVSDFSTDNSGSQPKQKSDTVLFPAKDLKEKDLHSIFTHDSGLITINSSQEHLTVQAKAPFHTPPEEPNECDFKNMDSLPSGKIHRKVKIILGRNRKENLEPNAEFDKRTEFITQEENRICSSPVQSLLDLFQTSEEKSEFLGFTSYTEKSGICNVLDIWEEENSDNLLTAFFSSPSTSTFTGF
T1 sequence (O00311 whole entry): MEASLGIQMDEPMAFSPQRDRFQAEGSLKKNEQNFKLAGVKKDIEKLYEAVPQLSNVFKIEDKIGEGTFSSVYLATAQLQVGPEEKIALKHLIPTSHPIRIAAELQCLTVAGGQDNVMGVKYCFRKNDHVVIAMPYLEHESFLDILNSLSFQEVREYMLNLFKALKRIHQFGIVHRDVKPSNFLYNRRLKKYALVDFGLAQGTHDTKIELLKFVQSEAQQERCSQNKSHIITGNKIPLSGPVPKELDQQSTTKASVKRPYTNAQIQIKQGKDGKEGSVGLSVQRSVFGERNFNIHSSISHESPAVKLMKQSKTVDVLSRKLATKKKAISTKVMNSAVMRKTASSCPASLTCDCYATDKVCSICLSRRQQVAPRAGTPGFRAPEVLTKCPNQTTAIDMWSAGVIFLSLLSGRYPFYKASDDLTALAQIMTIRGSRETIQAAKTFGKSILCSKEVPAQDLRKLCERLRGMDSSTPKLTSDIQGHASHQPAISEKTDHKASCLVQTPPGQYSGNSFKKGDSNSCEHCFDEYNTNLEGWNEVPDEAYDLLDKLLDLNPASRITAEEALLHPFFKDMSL
Chain of Protein kinase C delta type (Q05655 whole entry): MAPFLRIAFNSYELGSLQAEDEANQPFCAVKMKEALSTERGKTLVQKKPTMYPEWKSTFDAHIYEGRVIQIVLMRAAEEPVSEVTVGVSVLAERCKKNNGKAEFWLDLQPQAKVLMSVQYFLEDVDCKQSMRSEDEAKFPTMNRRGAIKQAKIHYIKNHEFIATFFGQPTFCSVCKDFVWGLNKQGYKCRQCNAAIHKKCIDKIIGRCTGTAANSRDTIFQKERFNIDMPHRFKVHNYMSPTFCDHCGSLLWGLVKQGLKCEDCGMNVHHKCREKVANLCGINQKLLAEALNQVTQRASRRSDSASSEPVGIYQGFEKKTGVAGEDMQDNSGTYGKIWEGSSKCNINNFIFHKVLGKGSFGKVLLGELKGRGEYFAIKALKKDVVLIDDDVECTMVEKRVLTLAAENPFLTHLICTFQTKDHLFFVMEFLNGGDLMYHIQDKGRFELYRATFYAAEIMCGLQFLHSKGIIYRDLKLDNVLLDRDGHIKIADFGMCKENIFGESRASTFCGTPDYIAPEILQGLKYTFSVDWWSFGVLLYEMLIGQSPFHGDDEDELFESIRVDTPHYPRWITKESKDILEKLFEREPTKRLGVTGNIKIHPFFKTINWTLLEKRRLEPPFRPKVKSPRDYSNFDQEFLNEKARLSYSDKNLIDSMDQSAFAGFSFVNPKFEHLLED
Chain of Cyclin-dependent kinase 1/cyclin B1 (P06493 whole entry): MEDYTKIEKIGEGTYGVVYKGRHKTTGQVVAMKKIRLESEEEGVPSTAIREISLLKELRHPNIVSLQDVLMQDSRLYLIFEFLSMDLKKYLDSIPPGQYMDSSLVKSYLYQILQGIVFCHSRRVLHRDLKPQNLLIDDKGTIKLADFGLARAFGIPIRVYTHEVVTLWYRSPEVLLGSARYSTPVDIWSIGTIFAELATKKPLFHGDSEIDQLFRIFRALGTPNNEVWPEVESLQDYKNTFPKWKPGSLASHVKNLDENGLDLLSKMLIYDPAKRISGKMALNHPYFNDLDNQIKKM
Chain of Cyclin-dependent kinase 1/cyclin B1 (P14635 whole entry, further chain): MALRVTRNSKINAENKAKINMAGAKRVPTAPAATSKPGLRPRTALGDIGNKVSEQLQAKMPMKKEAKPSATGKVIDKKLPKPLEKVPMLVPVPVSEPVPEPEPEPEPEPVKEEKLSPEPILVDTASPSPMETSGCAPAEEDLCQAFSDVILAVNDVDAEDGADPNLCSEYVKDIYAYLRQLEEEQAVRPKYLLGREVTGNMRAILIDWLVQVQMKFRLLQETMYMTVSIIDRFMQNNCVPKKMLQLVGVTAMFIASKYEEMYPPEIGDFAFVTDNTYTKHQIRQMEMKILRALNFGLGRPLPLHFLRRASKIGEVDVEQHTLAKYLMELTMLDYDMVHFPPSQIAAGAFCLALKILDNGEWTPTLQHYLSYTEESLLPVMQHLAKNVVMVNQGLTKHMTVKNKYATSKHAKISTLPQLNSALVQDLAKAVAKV
Chain of RAC-alpha serine/threonine-protein kinase (P31749 whole entry): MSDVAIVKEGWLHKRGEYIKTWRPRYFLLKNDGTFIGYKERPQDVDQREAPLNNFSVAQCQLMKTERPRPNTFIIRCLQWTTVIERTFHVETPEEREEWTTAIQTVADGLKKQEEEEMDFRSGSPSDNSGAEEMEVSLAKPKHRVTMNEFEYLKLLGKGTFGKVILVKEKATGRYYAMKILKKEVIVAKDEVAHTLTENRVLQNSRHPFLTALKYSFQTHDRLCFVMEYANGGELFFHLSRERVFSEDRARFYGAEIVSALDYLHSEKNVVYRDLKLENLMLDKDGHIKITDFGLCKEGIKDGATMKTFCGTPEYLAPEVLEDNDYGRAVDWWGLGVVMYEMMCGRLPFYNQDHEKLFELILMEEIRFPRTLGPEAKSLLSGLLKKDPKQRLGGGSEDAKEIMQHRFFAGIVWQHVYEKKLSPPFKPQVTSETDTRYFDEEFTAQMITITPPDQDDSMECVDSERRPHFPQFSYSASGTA
Chain of CDC7/DBF4 (Cell division cycle 7-related protein kinase/Activator of S phase kinase) (Homo sapiens) (O00311 whole entry, looked up): as the sequence (O00311 whole entry) above
Chain of CDC7/DBF4 (Cell division cycle 7-related protein kinase/Activator of S phase kinase) (Homo sapiens) (Q9UBU7 whole entry, looked up): as the sequence (Q9UBU7 whole entry) above

The term Ki denotes the equilibrium dissociation constant of an inhibitor or competing ligand from its target. The solubility is the concentration that dissolves in the medium under given conditions. A low value points to little dissolved substance. The IC50 is the midpoint of a concentration-inhibition curve. In the case of `Cc1nc2sc3c(N)ncnc3c2c2c1CCCC2`, the Ki in data set [1] came out at 0.5 nM. Further, the Papp in [2] is above 20 ×10⁻⁶ cm/s. The same compound displayed a solubility in data set [3] below 30 µg/mL. Moreover, the half-maximal inhibitory concentration (IC50) in data set [4] worked out at 5 nM.
On to `Cc1nc2sc3c(N)ncnc3c2c(C)c1C`, for which the Ki in data set [1] is 4 nM. In addition, in data set [2], the Papp was above 20 ×10⁻⁶ cm/s. Further, the solubility in [3] is below 30 µg/mL. Moreover, the half-maximal inhibitory concentration (IC50) in data set [4] is 40 nM.
As for `Cc1nc2sc3c(N)ncnc3c2c(C)c1Cc1ccccc1`, the Ki in data set [1] is 200 nM. Besides, in [2], the Papp was above 20 ×10⁻⁶ cm/s. In addition, the solubility in data set [3] was below 30 µg/mL. Further, the IC50 in data set [4] was 2000 nM.
For `CCOC(=O)c1cc2c(nc1C)sc1c(N)ncnc12`, the Ki in [1] stood at 1000 nM. In addition, the Papp in [2] is above 20 ×10⁻⁶ cm/s. In data set [3], the solubility was below 30 µg/mL. Also, the IC50 in [4] worked out at 10000 nM.
On to `Nc1ncnc2c1sc1nc(C3CC3)cc(C(F)(F)F)c12`, for which, in [1], the Ki amounted to 400 nM. Also, the Papp in data set [2] was above 20 ×10⁻⁶ cm/s. The compound further showed a solubility in [3] below 30 µg/mL. Besides, the 50% inhibitory concentration (IC50) in [4] is 4000 nM.
Consider `C=CCc1c(C)nc2sc3c(N)ncnc3c2c1C`, for which the Ki is 2 nM in [1]; above 5000 nM in data set [5]; above 5000 nM in data set [6]; above 5000 nM in [7]; above 5000 nM in data set [8]; 1100 nM in data set [9]. Moreover, the Ki (in data set [10]; in data set [11]; in data set [12]; in data set [13]; in data set [14]; at Ephrin type-B receptor 3) was above 5000 nM each time. For the same compound, the outcome in [15] was Active. The 50% inhibitory concentration (IC50) with HCT-116 came out at 8300 nM; in the data set on RKO, 6600 nM; in the data set with SW480, 9600 nM; in data set [4], 20 nM. Besides, the Papp in data set [2] is above 20 ×10⁻⁶ cm/s. In addition, the solubility in data set [3] is below 30 µg/mL.
For the compound `Cc1cc(C)c2c(n1)sc1c(N(C)C)ncnc12`, the Ki in data set [1] was above 3000 nM. In [2], the Papp is above 20 ×10⁻⁶ cm/s. In addition, the solubility in [3] was below 30 µg/mL. Moreover, the IC50 in data set [4] is above 30000 nM.
As for `Nc1ncnc2c1sc1ncccc12`, the Ki in data set [1] was 1200 nM. For the same compound, in data set [2], the Papp is above 20 ×10⁻⁶ cm/s. In data set [3], this compound gave a solubility below 30 µg/mL. In addition, the half-maximal inhibitory concentration (IC50) in data set [4] was determined as 12000 nM.
Consider `CNc1ncnc2c1sc1nc(C)cc(C)c12`, for which the inhibition constant (Ki) in [1] is above 3000 nM. For the same compound, the Papp in data set [2] was above 20 ×10⁻⁶ cm/s. For the same compound, the solubility in [3] was below 30 µg/mL. For the same compound, the IC50 in data set [4] is above 30000 nM.
For the compound `CCc1c(C)nc2sc3c(N)ncnc3c2c1C`, the inhibitory constant (Ki) in data set [1] is 1 nM. Further, in data set [2], the Papp is above 20 ×10⁻⁶ cm/s. This compound also showed a solubility in [3] below 30 µg/mL. In [4], the IC50 was 10 nM.
In the case of `Nc1ncnc2c1sc1ncc(-c3ccccc3)cc12`, in [1], the Ki is 900 nM. In data set [2], the Papp was above 20 ×10⁻⁶ cm/s. Further, the solubility in [3] was below 30 µg/mL. The IC50 in data set [4] worked out at 9000 nM.
Turning to `Cc1cc(C)c2c(n1)sc1c(N)ncnc12`, the Papp in data set [2] is above 20 ×10⁻⁶ cm/s. The compound also had a solubility in [3] below 30 µg/mL.
For `Cc1c2c(nc3sc4c(N)ncnc4c13)CCC2`, the Ki in data set [1] worked out at 5 nM. For the same compound, the Papp in data set [2] is above 20 ×10⁻⁶ cm/s. The solubility in [3] was below 30 µg/mL. Further, in data set [4], the IC50 was found to be 50 nM.
Regarding `Cc1c2c(nc3sc4c(N)ncnc4c13)CCCC2`, in [1], the Ki was found to be 2 nM. Moreover, the Papp in data set [2] was above 20 ×10⁻⁶ cm/s. The solubility in [3] was below 30 µg/mL. In [4], the half-maximal inhibitory concentration (IC50) stood at 20 nM.
Regarding `Cc1cc(C)c2c(n1)sc1c(Nc3ccccc3)ncnc12`, the Ki in data set [1] is above 3000 nM. Also, the Papp in data set [2] is above 20 ×10⁻⁶ cm/s. For the same compound, the solubility in [3] was below 30 µg/mL. Moreover, the IC50 in data set [4] was above 30000 nM.
In the case of `Cc1nc2sc3c(N)ncnc3c2c2c1CCC2`, the Ki in [1] came to 3 nM. Besides, in data set [2], the Papp is above 20 ×10⁻⁶ cm/s. For the same compound, in data set [3], the solubility is below 30 µg/mL. Further, the half-inhibitory concentration (IC50) in data set [4] amounted to 30 nM.

The record behind these values is ChEMBL document CHEMBL1154537, “Synthesis and evaluation of pyrido-thieno-pyrimidines as potent and selective Cdc7 kinase inhibitors” (Bioorg Med Chem Lett, 2009).
